Test results published in ChEMBL document CHEMBL2176909, “Kaurenoic acid from Sphagneticola trilobata Inhibits Inflammatory Pain: effect on cytokine production and activation of the NO-cyclic GMP-protein kinase G-ATP-sensitive potassium channel signaling pathway” (J Nat Prod, 2012).
The source made the active and inactive calls.

Key:
Mus musculus [1] = test: Antihyperalgesic activity in carrageenan-induced mechanical hyperalgesia Swiss mouse model assessed as paw withdrawal latency at 10 mg/kg, po administered 30 mins prior to challenge measured after 1 to 5 hrs post challenge by electronic pressure-meter test in presence of soluble […] inhibitor ODQ; type: functional, organism-based; set-up: dose 10 mg/kg
In short: (§1)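 Pretreatment ip: ODQ 0.3 mg/kg in 2% DMSO/saline at 30 min, KT5823 0.5 μg/mouse in 2% DMSO/saline at 5 min, or glybenclamide 0.3 mg/kg in 5% Tween 80/saline at 45 min. Each is followed by 10 mg/kg po, then intraplantar carrageenin (100 μg/paw) 30 min later. Pressure-meter Δ threshold (g) at 1, 3 and 5 h. n = 5.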

Mus musculus [2] = test: Antihyperalgesic activity in complete Freund's adjuvant-induced Swiss mouse pain model assessed as paw withdrawal latency at 10 mg/kg, po starting 1 hr post challenge for 7 days measured on day 1 post challenge by electronic pressure-meter test; type: functional, organism-based; set-up: dose 10 mg/kg
In short: (§2)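 Male Swiss mice injected intraplantar with CFA (10 μL/paw). Dosing is daily from 1 h after CFA for 7 days, either 10 mg/kg po or indomethacin 5 mg/kg ip. Electronic pressure-meter Δ withdrawal threshold (g) measured every 24 h. n = 6.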

Mus musculus [3] = test: Hepatotoxicity in Swiss mouse assessed as change in plasma ALT level at 10 mg/kg, po for 7 days measured over 7 days relative to vehicle-treated control; type: toxicity, organism-based; set-up: dose 10 mg/kg, route oral; settings: in vivo, 168 h
In short: (§3)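 Mice dosed po daily for 7 days: vehicle (2% DMSO/saline or Tris/HCl pH 8.0), 10 mg/kg, or indomethacin 2.5 mg/kg. Heparinized blood is drawn under terminal anesthesia, and plasma AST and ALT are measured with a diagnostic kit. n = 8.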

Mus musculus [4] = test: Antihyperalgesic activity in carrageenan-induced mechanical hyperalgesia Swiss mouse model assessed as paw withdrawal latency at 10 mg/kg, po administered 30 mins prior to challenge measured after 1 to 5 hrs post stimulus by electronic pressure-meter test; type: functional, organism-based; set-up: dose 10 mg/kg
In short: (§4)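 Male Swiss mice dosed po (1–10 mg/kg, 2% DMSO in saline) 30 min before intraplantar carrageenin (100 μg/paw). Control indomethacin 5 mg/kg ip given 40 min before. Electronic pressure-meter readings at 1, 3 and 5 h, mean of three. Δ withdrawal threshold (g) is the post-stimulus reading minus zero-time. n = 5.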

Mus musculus [5] = test: Antinociceptive activity in Swiss mouse assessed as inhibition of acetic acid-induced writhing at 3 to 30 mg/kg, ip administered 30 mins prior to acetic acid challenge; type: functional, organism-based
In short: (§5)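 Mice dosed ip or po (3–30 mg/kg, 2% DMSO in saline) 30 min before ip acetic acid (0.8% v/v, 10 mL/kg). Indomethacin 5 mg/kg ip given 40 min before. Cumulative writhing score over 20 min. n = 6.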

Mus musculus [6] = test: Antihyperalgesic activity in carrageenan-induced mechanical hyperalgesia Swiss mouse model assessed as paw withdrawal latency at 10 mg/kg, po administered 30 mins prior to challenge measured after 1 to 5 hrs post challenge by electronic pressure-meter test in presence of 90 mg/kg L-NAME; type: functional, organism-based
In short: (§6)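 Swiss mice given L-NAME (10–90 mg/kg ip) 60 min before 10 mg/kg po. Intraplantar carrageenin (100 μg/paw) 30 min later. Mechanical threshold by electronic pressure-meter at 5 h, reported as Δ withdrawal threshold (g). n = 5.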

Mus musculus [7] = test: Antihyperalgesic activity against thermal hyperalgesia in Swiss mouse assessed as increase in thermal nociceptive threshold at 10 mg/kg, po after 1.5 to 5.5 hrs by hot plate test; type: functional, organism-based; set-up: dose 10 mg/kg
In short: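 Male Swiss mice (25–30 g), 10 mg/kg po. Hot plate at 55 °C inside a glass cylinder. Two baseline latencies taken ≥10 min apart, then latency read at 1.5, 3.5 and 5.5 h after dosing. Endpoint is jumping or paw licking, with a 30 s cutoff.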

Mus musculus [8] = test: Toxicity in Swiss mouse assessed as effect on muscle-relaxing effect at 10 mg/kg, po after 1.5 to 5.5 hrs by roto-rod test; type: organism-based; set-up: dose 10 mg/kg, route oral; settings: in vivo
In short: (§7)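 Rota-rod turning at 22 rpm. Mice are pre-selected 24 h earlier by staying on for two 120 s periods. Dosing is vehicle (20% Tween 80/saline) or 10 mg/kg po, with testing at 1.5, 3.5 and 5.5 h and a 120 s cutoff. n = 6.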

Mus musculus [9] = test: Antihyperalgesic activity in carrageenan-induced mechanical hyperalgesia Swiss mouse model assessed as paw withdrawal latency at 10 mg/kg, po administered 30 mins prior to challenge measured after 1 to 5 hrs post challenge by electronic pressure-meter test in presence of glibenclamide; type: functional, organism-based; set-up: dose 10 mg/kg; in short: as §1
Mus musculus [10] = test: Toxicity in Swiss mouse assessed as sedative effect at 10 mg/kg, po after 1.5 to 5.5 hrs by roto-rod test; type: organism-based; set-up: dose 10 mg/kg, route oral; settings: in vivo; in short: as §7
Mus musculus [11] = test: Antihyperalgesic activity in complete Freund's adjuvant-induced Swiss mouse pain model assessed as paw withdrawal latency at 10 mg/kg, po starting 1 hr post challenge for 7 days measured after 2 to 7 days by electronic pressure-meter test; type: functional, organism-based; set-up: dose 10 mg/kg; in short: as §2
Mus musculus [12] = test: Antinociceptive activity against formalin-induced pain in Swiss mouse assessed as inhibition of paw licking at 10 mg/kg, po administered 30 mins prior to formalin challenge; type: functional, organism-based; set-up: dose 10 mg/kg
In short: (§8)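 Swiss mice dosed 10 mg/kg po 30 min before intraplantar formalin (25 μL of 1.5% in saline). Flinches and licking time counted over 0–30 min in 5-min bins and reported as 0–15 and 15–30 min phases. n = 6.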

Mus musculus [13] = test: Antinociceptive activity in po dosed Swiss mouse assessed as inhibition of acetic acid-induced writhing administered 30 mins prior to acetic acid challenge; type: functional, organism-based; in short: as §5
Mus musculus [14] = test: Antiinflammatory activity in complete Freund's adjuvant-induced Swiss mouse pain model assessed as inhibition of paw licking at 10 mg/kg, po administered 30 mins prior to challenge; type: functional, organism-based; set-up: dose 10 mg/kg
In short: (§9)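 10 mg/kg po (or vehicle) given 30 min before intraplantar CFA (10 μL/paw) in Swiss mice. Paw flinches and licking time counted over 30 min as cumulative totals. n = 6.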

Mus musculus [15] = test: Antihyperalgesic activity in carrageenan-induced mechanical hyperalgesia Swiss mouse model assessed as paw withdrawal latency at 3 mg/kg, po administered 30 mins prior to challenge measured after 1 to 3 hrs post stimulus by electronic pressure-meter test; type: functional, organism-based; set-up: dose 3 mg/kg; in short: as §4
Mus musculus [16] = test: Antiinflammatory activity in complete Freund's adjuvant-induced Swiss mouse pain model assessed as inhibition of paw flinching at 10 mg/kg, po administered 30 mins prior to challenge; type: functional, organism-based; set-up: dose 10 mg/kg; in short: as §9
Mus musculus [17] = test: Antihyperalgesic activity in carrageenan-induced mechanical hyperalgesia Swiss mouse model assessed as paw withdrawal latency at 10 mg/kg, po administered 30 mins prior to challenge measured after 1 to 5 hrs post challenge by electronic pressure-meter test in presence of PKG inhibitor KT5823; type: functional, organism-based; set-up: dose 10 mg/kg; in short: as §1
Mus musculus [18] = test: Antihyperalgesic activity in carrageenan-induced mechanical hyperalgesia Swiss mouse model assessed as paw withdrawal latency at 10 mg/kg, po administered 30 mins prior to challenge measured after 1 to 5 hrs post challenge by electronic pressure-meter test; type: functional, organism-based; set-up: dose 10 mg/kg; in short: as §4
Mus musculus [19] = test: Antihyperalgesic activity in po dosed carrageenan-induced mechanical hyperalgesia Swiss mouse model assessed as paw withdrawal latency administered 30 mins prior to challenge by electronic pressure-meter test; type: functional, organism-based; in short: as §4
Mus musculus [20] = test: Antinociceptive activity in Swiss mouse assessed as inhibition of PBQ-induced writhing at 10 mg/kg, po administered 30 mins prior to PBQ challenge; type: functional, organism-based; set-up: dose 10 mg/kg
In short: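 Swiss mice dosed po (10 mg/kg) 30 min before ip PBQ (1890 μg/kg in 2% DMSO/saline). Indomethacin 5 mg/kg ip given 40 min before. Cumulative writhing score over 20 min. n = 6.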

Mus musculus [21] = test: Antiinflammatory activity in Swiss mouse model assessed as inhibition of carrageenan-induced TNFalpha production in cutaneous plantar tissue at 10 mg/kg, po administered 30 mins prior to challenge measured 3 hrs post challenge by ELISA; type: functional, organism-based; set-up: dose 10 mg/kg
In short: (§10)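 Swiss mice given 10 mg/kg po 30 min before intraplantar carrageenin (100 μg/paw). At 3 h, plantar skin is removed under terminal anesthesia and homogenized in buffer with protease inhibitors. IL-1β and TNF-α measured by ELISA, as pg/paw. Saline-injected paws serve as controls. n = 5.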

Mus musculus [22] = test: Antihyperalgesic activity in carrageenan-induced mechanical hyperalgesia Swiss mouse model assessed as paw withdrawal latency at 10 mg/kg, po administered 30 mins prior to challenge measured after 1 to 5 hrs post challenge by electronic pressure-meter test in presence of 10 mg/kg L-NAME; type: functional, organism-based; in short: as §6
Mus musculus [23] = test: Antihyperalgesic activity in carrageenan-induced mechanical hyperalgesia Swiss mouse model assessed as paw withdrawal latency at 1 mg/kg, po administered 30 mins prior to challenge by electronic pressure-meter test; type: functional, organism-based; set-up: dose 1 mg/kg; in short: as §4
Mus musculus [24] = test: Hepatotoxicity in Swiss mouse assessed as change in plasma AST level at 10 mg/kg, po for 7 days measured over 7 days relative to vehicle-treated control; type: toxicity, organism-based; set-up: dose 10 mg/kg, route oral; settings: in vivo, 168 h; in short: as §3
Mus musculus [25] = test: Antihyperalgesic activity in carrageenan-induced mechanical hyperalgesia Swiss mouse model assessed as paw withdrawal latency at 10 mg/kg, po administered 30 mins prior to challenge measured after 1 to 5 hrs post challenge by electronic pressure-meter test in presence of 30 mg/kg L-NAME; type: functional, organism-based; in short: as §6
Mus musculus [26] = test: Gastrointestinal toxicity in Swiss mouse assessed as increase in stomach MPO activity at 10 mg/kg, po for 7 days measured over 7 days relative to vehicle-treated control; type: organism-based; set-up: dose 10 mg/kg, route oral; settings: in vivo, 168 h
In short: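 Mice dosed po daily for 7 days: vehicle (2% DMSO/saline or Tris/HCl pH 8.0), 10 mg/kg, or indomethacin 2.5 mg/kg. Stomach is homogenized in 50 mM phosphate buffer pH 6.0 with 0.5% HTAB. Supernatant is reacted with o-dianisidine/H2O2 and read at 450 nm. Results expressed as neutrophils ×10^4/mg tissue from a neutrophil standard curve. n = 8.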

Mus musculus [27] = test: Antihyperalgesic activity in PGE2-induced mechanical hyperalgesia Swiss mouse model assessed as paw withdrawal latency at 10 mg/kg, po administered 30 mins prior to challenge measured at 3 hrs post compound treatment by electronic pressure-meter test; type: functional, organism-based; set-up: dose 10 mg/kg
In short: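 Male Swiss mice given 10 mg/kg po (vehicle 2% DMSO in saline) 30 min before intraplantar PGE2 (100 ng/paw). Electronic pressure-meter test 3 h after stimulus, each value the mean of three readings. Result is Δ withdrawal threshold (g), zero-time mean subtracted. n = 5.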

Mus musculus [28] = test: Antinociceptive activity against formalin-induced pain in Swiss mouse assessed as inhibition of paw flinching at 10 mg/kg, po administered 30 mins prior to formalin challenge; type: functional, organism-based; set-up: dose 10 mg/kg; in short: as §8
Mus musculus [29] = test: Antiinflammatory activity in Swiss mouse model assessed as inhibition of carrageenan-induced IL-1beta production in cutaneous plantar tissue at 10 mg/kg, po administered 30 mins prior to challenge measured 3 hrs post challenge by ELISA; type: functional, organism-based; set-up: dose 10 mg/kg; in short: as §10

Compound: C=C1C[C@@]23CC[C@H]4[C@@](C)(CCC[C@@]4(C)C(=O)O)[C@@H]2CC[C@@H]1C3 [KAURENOIC ACID]
- Activity (Mus musculus [1]): inactive
- Activity (Mus musculus [2]): inactive
- Activity (Mus musculus [3]): Non-toxic
- Activity (Mus musculus [4]): Active
- inhibition (Mus musculus [5]): Active
- Activity (Mus musculus [6]): inactive
- Activity (Mus musculus [7]): inactive
- Activity (Mus musculus [8]): Non-toxic
- Activity (Mus musculus [9]): inactive
- Activity (Mus musculus [10]): Non-toxic
- Activity (Mus musculus [11]): Active
- inhibition (Mus musculus [12]): Active
- inhibition (Mus musculus [13]): Dose-dependent effect
- inhibition (Mus musculus [14]): Active
- Activity (Mus musculus [15]): Active
- inhibition (Mus musculus [16]): Active
- Activity (Mus musculus [17]): inactive
- Activity (Mus musculus [18]): Active
- Activity (Mus musculus [19]): Dose-dependent effect
- inhibition (Mus musculus [20]): Active
- inhibition (Mus musculus [21]): Active
- Activity (Mus musculus [22]): Active
- Activity (Mus musculus [23]): inactive
- Activity (Mus musculus [24]): Non-toxic
- Activity (Mus musculus [25]): inactive
- Activity (Mus musculus [26]): Non-toxic
- Activity (Mus musculus [27]): Active
- inhibition (Mus musculus [28]): Active
- inhibition (Mus musculus [29]): Active
